The test system of data set [1] is Molt4E6 cells. As to the kind of experiment: Cell death by trypan blue exclusion in Molt4E6 cells. It is filed as cell-based, human. The settings on record: for cell death: Molt4E6 cells, 24 h of treatment.
Data set [2] deals with Molt4E6 cells. As to the kind of experiment: Caspase activation by Western blot in Molt4E6 cells. As to conditions: 6 h of treatment. It counts as cell-based, human.
Data set [3] can be described thus: Pharmacokinetics of PF543 in wildtype mice, IP dosing. It counts as in vivo, mouse. The settings on record: after IP administration in mice.
Data set [4] is classed as in vitro ADME. The settings on record: mouse.
Data set [5] has as its system WT mice. As to the kind of experiment: Tolerability of IP dosing in the PK study. It counts as in vivo. The settings on record: 100 mg/kg IP.
The subject of a further data set is S1P levels in blood. As to the kind of experiment: Blood sphingolipid analysis by LC MS/MS after PF543 administration. It is filed as in vivo, mouse. As to conditions: 10 mg/kg of body weight, 2 h after IP injection, vs vehicle.
For data set [6], the system named is Trp53KO thymic lymphoma. Description: Thymic lymphoma growth in Trp53KO mice by ultrasound imaging. It is filed as in vivo, mouse. The settings on record: 10 mg/kg BID IP for 10 days, compared to vehicle.
The subject of data set [7] is Trp53KO thymic lymphoma. As to the kind of experiment: Cleaved caspase 3 immunohistochemistry of tumor tissue. It counts as in vivo, mouse. The settings on record: Trp53KO mice, day 10 after treatment initiation, compared to vehicle. The essentials:
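Male Trp53KO mice with ultrasound-detected thymic lymphoma (100–150 mm3) received vehicle or test compound, 10 mg/kg IP twice daily (suspension in 1% HPMC/PBS), and tumors were taken at day 10. Sections were stained overnight at 4°C with anti-cleaved caspase-3 (1:200), then biotinylated anti-rabbit, DAB/H2O2 and hematoxylin counterstain. Positive cells counted in ten 20× fields per sample, expressed per mm2; three mice per condition.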

The test system of data set [8] is mouse Trp53KO thymic lymphoma cells. Description: Proliferation, viability and cell death of cultured thymic lymphoma cells. It is filed as cell-based.
For data set [9] the test system is unchanged. Description: Sphingolipid levels in cultured cells by LC MS/MS. It is filed as cell-based. The settings on record: PF543 0.5 μM.
For data set [10], the system named is lymphocytes isolated from WT thymus. As to the kind of experiment: Viability of WT lymphocytes. It counts as cell-based, mouse.
For data set [11], the system named is WT mice. As to conditions: mouse, in vivo, ip, 10 mg/kg.
A further data set has as its system Jurkat cells. As to the kind of experiment: Cell death by trypan blue exclusion in Jurkat cells with Bak knockdown. It is filed as cell-based, human. The settings on record: Jurkat sgRNA BakA and BakB vs control cells, 24 h of treatment.

As for `CCCC[C@@H](C)[C@@H](OC(=O)C[C@@H](CC(=O)O)C(=O)O)[C@H](C[C@@H](C)C[C@H](O)CCCC[C@@H](O)C[C@H](O)[C@H](C)N)OC(=O)C[C@@H](CC(=O)O)C(=O)O` [FB1], in the data set on Molt4E6 cells [1] (FB1 25 μM pre-treatment 1 h, then 3 μM D-erythro-Sph, 24 h), the “protection from Sph-induced cell death” value is given as “did not protect”.
Turning to `CCCCCCCCCCCCC/C=C/[C@H](O)[C@H](N)CO` [L-erythro-Sph], the cell death result in the data set with Molt4E6 cells [1] is reported as “did not induce cell death”. In addition, the caspase activation entry with Molt4E6 cells [2] is reported as “did not induce cell death or caspase activation”.
On to `Cc1cc(CS(=O)(=O)c2ccccc2)cc(OCc2ccc(CN3CCC[C@@H]3CO)cc2)c1` [PF543], for which the “half-life (T1/2)” value in data set [3] was ~ 4 h. Further, the plasma protein binding in [4] is 94 % bound. Also, the “tolerability of IP dosing” value in the data set with WT mice [5] is “not tolerated”. Besides, the “S1P levels in blood” value in the data set on S1P levels in blood is on record as “decreased”. In the data set on Trp53KO thymic lymphoma [6], the “tumor growth (tumor size by ultrasound)” value is reported as “significant inhibition”. Moreover, the “number of cleaved caspase 3 positive cells in tumor samples” value with Trp53KO thymic lymphoma [7] is on record as “significantly higher”. Besides, the proliferation over time entry in data set [8] (PF543 0.5 μM, low-serum medium, counted every day for 4 days, CCK-8 at day 2) is reported as “significantly decreased”. Moreover, in [8] (Trp53KO thymic lymphoma cells treated with PF543), the cell death entry is reported as “resulted in cell death”. Moreover, in data set [8] (mouse Trp53KO lymphoma cells), the “survival of cells in culture” value is “reduced survival”. In data set [9], the “Sph levels in cells” value was “significantly increased” and the “total Cer levels in cells” value was “significantly increased”. In addition, in data set [10], the “cell viability over time” value is “did not affect cell viability”. Also, in the data set with WT mice [11], the “liver function (liver enzymes in blood)” value is given as “did not significantly impact”; the “number of total white cells and lymphocytes in blood” value is recorded as “no decrease”.
As to `CCCCCCCCCCCCC/C=C/[C@@H](O)[C@@H](N)CO` [Sph, sphingosine], the cell death entry with Molt4E6 cells [1] is “caused cell death”. The caspase activation entry in the data set on Molt4E6 cells [2] is given as “activation of caspases”. In addition, the “Sph-induced cell death after knockdown of Bak” value in the data set with Jurkat cells was “significantly protected”.
Regarding ZVAD, the “protection from PF543-induced cell death” value in data set [8] (pan-caspase inhibitor with PF543, Trp53KO thymic lymphoma cells) is “partially protected”. Further, the “inhibition of Sph-induced cell death” value with Molt4E6 cells [1] (ZVAD 40 μM pre-treatment 1 h, then 3 μM D-erythro-Sph, 24 h) was “significantly inhibited”.
